Measurements from different studies.
Each line is one published result; the experiments were not run side by side.
SLC22A11: Solute carrier family 22 member 11 (SLC22A11, Homo sapiens, UniProt Q9NSA0)
RIOK1: Serine/threonine-protein kinase RIO1 (RIOK1, Homo sapiens, UniProt Q9BRS2)
MINK1: Misshapen-like kinase 1 (MINK1, Homo sapiens, UniProt Q8N4C8)

SMILES | target | test | setting | endpoint | value
CCCCNc1ccc(C(=O)OCCN(C)C)cc1 | SLC22A11 | transporter uptake, inhibitor | 25 µM | inhibition | 80.3%
CCN1/C(=C/C(C)=O)Sc2ccc(F)cc21 | Delta-type opioid receptor (OPRD1, Homo sapiens, UniProt P41143) | ligand displacement, radioligand | 10 µM | inhibition | 0.37%
CC(=O)Oc1ccccc1C(=O)Nc1ncc([N+](=O)[O-])s1 | SLC22A11 | transporter uptake, inhibitor | 25 µM | inhibition | 76.5%
C1=C/COCc2cc(ccc2OCCN2CCCC2)Nc2nccc(n2)-c2cccc(c2)COC/1 | Tyrosine-protein kinase ABL1 (ABL1, Homo sapiens, UniProt P00519, T315I) | binding | 0.1 µM | remaining binding | 13%
CCCCC1C(=O)N(c2ccccc2)N(c2ccccc2)C1=O | SLC22A11 | transporter uptake, inhibitor | 25 µM | inhibition | 82.7%
Cc1cc(S(=O)(=O)N[C@H]2CC[C@H](CN3CCN(c4ccc(C5CCC(=O)NC5=O)cc4F)CC3)CC2)ccc1Nc1ncc(C(F)(F)F)c(N2CCC[C@](C)(O)C2)n1 (stereo partly drawn) | RIOK1 | binding, competition with immobilised ligand | 1 µM | remaining binding | 79%
COc1ccc2oc(-c3ccc4nc(N)oc4c3)c/c(=N\c3ccccc3NC(=O)CCN)c2c1 | MINK1 | binding | 1 µM | remaining binding | 103%
CCCCC(=O)Nc1ccc(-c2ccc3ncn(CCC)c(=O)c3c2)cn1 | MINK1 | binding, competition with immobilised ligand | 0.5 µM | remaining binding | 99%
C[C@]1(O)CCCN(c2nc(Nc3ccc(S(=O)(=O)N[C@H]4CC[C@H](CN5CCN(c6ccc(C7CCC(=O)NC7=O)cc6F)CC5)CC4)cc3F)ncc2C(F)(F)F)C1 (stereo partly drawn) | STE20-like serine/threonine-protein kinase (SLK, Homo sapiens, UniProt Q9H2G2) | binding, competition with immobilised ligand | 1 µM | remaining binding | 34%
Cc1cc(F)cc2c(CCC(=O)N[C@@H]3C(=O)NC[C@H]3O)c(-c3ccc(F)cc3)[nH]c12 | Alpha-2A adrenergic receptor (ADRA2A, Homo sapiens, UniProt P08913) | cell-free assay | 10 µM | inhibition | 26%
CNS(=O)(=O)c1ccc(Nc2ncc(C(F)(F)F)c(N3CCC[C@](C)(O)C3)n2)c(C)c1 | RIOK1 | binding, competition with immobilised ligand | 1 µM | remaining binding | 99%
Cc1cc(O)c(-c2ccc([C@@H](C)CN(C)C)cc2)c2c1[nH]c(=O)c1sccc12 | Receptor-interacting serine/threonine-protein kinase 4 (RIPK4, Homo sapiens, UniProt P57078) | enzyme activity, inhibitor | 0.1 µM | inhibition | 0.327%
CC(C)n1c(/C=C/C(O)CC(O)CC(=O)O)c(-c2ccc(F)cc2)c2ccccc21 (stereo not drawn) | SLC22A11 | transporter uptake, inhibitor | 25 µM | inhibition | 82%
O=C(ON1C(=O)CCC1=O)c1cc(C(F)(F)F)cc(C(F)(F)F)c1 | CD209 antigen (CD209, Homo sapiens, UniProt Q9NNX6) | cell-free assay, inhibitor | pH 7.4 | kinact/KI | 91.7 M⁻¹ s⁻¹
CN(CCOc1ccc(CC2SC(=O)NC2=O)cc1)c1ccccn1 (stereo not drawn) | SLC22A11 | transporter uptake, inhibitor | 25 µM | inhibition | 94.1%
C#Cc1cc(-c2cc(Nc3nc(N[C@@H](C)c4ccc(F)cn4)ncc3Cl)n[nH]2)ccc1C=O | MINK1 | enzyme activity, inhibitor | 0.2 µM | inhibition | 55.9%
CC(C)=CCCC1(C)C=Cc2c(O)c3c(c(CC=C(C)C)c2O1)OC12C(=CCCC1C(C)(C)O[C@@]2(C/C=C(\C)C(=O)O)C(=O)O)C3=O (stereo partly drawn) | SLC22A11 | transporter uptake, inhibitor | 25 µM | inhibition | 87.8%
NC/C(=C\F)COc1cccc(Cn2c(=S)[nH]c(=O)c3[nH]cnc32)c1 | Diamine oxidase [copper-containing] (AOC1, Homo sapiens, UniProt P19801) | enzyme activity, inhibitor | 200 pM | inhibition | 3.14%
